{"data": "Results pooled from the literature", "CDK4": "Cyclin-dependent kinase 4 (CDK4, Homo sapiens, UniProt P11802)", "CDK4 with cyclin D1": "Cyclin-dependent kinase 4, with cyclin D1 (CDK4, Homo sapiens, UniProt P11802)", "CDK4 with cyclin D3": "Cyclin-dependent kinase 4, with cyclin D3 (CDK4, Homo sapiens, UniProt P11802)", "note": "Lines come from different studies, so protocols differ."}
{"SMILES": "CCCCC(=O)Nc1ccc(-c2ccc3ncn(CCC)c(=O)c3c2)cn1", "target": "CDK4", "effect on": "binding", "technique": "competition with immobilised ligand", "tested at": "0.5 µM", "measurement": "remaining binding", "value": "100%"}
{"SMILES": "C1=C/COCc2cc(ccc2OCCN2CCCC2)Nc2nccc(n2)-c2cccc(c2)COC/1", "target": "CDK4 with cyclin D1", "effect on": "binding", "tested at": "0.1 µM", "measurement": "remaining binding", "value": "48%"}
{"SMILES": "COc1ccc2[nH]c3c4[nH]c5ccc(OC)cc5c4c4c(c3c2c1)C(=O)NC4=O", "target": "CDK4 with cyclin D3", "effect on": "binding", "tested at": "1 µM", "measurement": "remaining binding", "value": "74%"}
{"SMILES": "CNS(=O)(=O)c1ccc(Nc2ncc(C(F)(F)F)c(N3CCC[C@](C)(O)C3)n2)c(C)c1", "target": "CDK4 with cyclin D1", "effect on": "binding", "technique": "competition with immobilised ligand", "tested at": "1 µM", "measurement": "remaining binding", "value": "46%"}
{"SMILES": "Cc1ccc(NC(=O)c2ccnc(C(F)(F)F)c2)cc1-c1cc(OCCO)nc(N2CCOCC2)c1", "target": "CDK4 with cyclin D3", "effect on": "binding", "tested at": "1 µM", "measurement": "remaining binding", "value": "100%"}
{"SMILES": "C=CC(=O)N1CCC([C@@H]2CCNc3c(C(N)=O)c(-c4ccc(Oc5ccccc5)cc4)nn32)CC1", "target": "CDK4 with cyclin D1", "effect on": "enzyme activity", "action": "inhibitor", "tested at": "1 µM", "measurement": "inhibition", "value": "0%"}
{"SMILES": "Cc1cc(O)c(-c2ccc([C@@H](C)CN(C)C)cc2)c2c1[nH]c(=O)c1sccc12", "target": "CDK4", "effect on": "enzyme activity", "action": "inhibitor", "tested at": "0.1 µM", "measurement": "inhibition", "value": "4.95%"}
{"SMILES": "C[C@]1(O)CCCN(c2nc(Nc3ccc(S(=O)(=O)N[C@H]4CC[C@H](CN5CCN(c6ccc(C7CCC(=O)NC7=O)cc6F)CC5)CC4)cc3Cl)ncc2C(F)(F)F)C1 (stereo partly drawn)", "target": "CDK4", "effect on": "binding", "technique": "competition with immobilised ligand", "tested at": "1 µM", "measurement": "remaining binding", "value": "93%"}
{"SMILES": "CC#CC(=O)N1CCC[C@H]1c1nc(-c2ccc(C(=O)Nc3ccccn3)cc2)c2c(N)nccn12", "target": "CDK4", "effect on": "enzyme activity", "action": "inhibitor", "tested at": "1 µM", "measurement": "inhibition", "value": "0%"}
{"SMILES": "C[C@]1(O)CCCN(c2nc(Nc3ccc(S(=O)(=O)N[C@H]4CC[C@H](CN5CCN(c6ccc(C7CCC(=O)NC7=O)cc6F)CC5)CC4)cc3F)ncc2C(F)(F)F)C1 (stereo partly drawn)", "target": "CDK4 with cyclin D1", "effect on": "binding", "technique": "competition with immobilised ligand", "tested at": "1 µM", "measurement": "remaining binding", "value": "97%"}
{"SMILES": "CN1CCN(C(=O)c2ccc(NC(=O)Nc3ccc(N(C)c4ccnc(Nc5ccc(CS(C)(=O)=O)cc5)n4)cc3)cc2)CC1", "target": "CDK4", "effect on": "binding", "tested at": "1 µM", "measurement": "remaining binding", "value": "83%"}
{"SMILES": "CO[C@@H]1[C@H](N(C)C(=O)c2ccccc2)C[C@H]2O[C@]1(C)n1c3ccccc3c3c4c(c5c6ccccc6n2c5c31)C(=O)NC4", "target": "CDK4 with cyclin D1", "effect on": "enzyme activity", "action": "inhibitor", "tested at": "1 µM", "measurement": "inhibition", "value": "4%"}
